Assay results: ChEMBL document CHEMBL1123194, “Isozyme-specific enzyme inhibitors. 11. L-homocysteine-ATP S-C5' covalent adducts as inhibitors of rat methionine adenosyltransferases” (J Med Chem, 1986)
Where “and” joins values, the source holds several entries; their conditions need not be identical. Equal entries are not always repeated.

Legend:
[1] = biological target: S-adenosylmethionine synthase isoform type-2 (Rattus norvegicus, UniProt P18298); test: Inhibition constant was evaluated with kidney Methionine adenosyltransferase II form of rat methionine adenosyltransferase, when ATP was the variable substrate (60 uM)
Method in brief: (§1)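 Rat MAT-2 and MAT-T, partially purified as described in earlier work. Assayed at 37 °C for 10 min in duplicate in 150 mM KCl, 15 mM MgCl2, 5 mM dithiothreitol, 50 mM Tris-HCl, pH 8.2, with L-[methyl-14C]methionine and MgATP. Six to eight levels of the variable substrate (0.5-4.0 × KM), two inhibitor levels plus no-inhibitor controls. Product captured on phosphocellulose disks and counted by scintillation. Blanks lacked ATP.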

[2] = biological target: T1, S-adenosylmethionine synthetase (MAT 1 and MAT 2) (Rattus norvegicus, UniProt P13444+P18298); test: Inhibition constant was evaluated on novikoff hepatoma (MAT-T) form of rat methionine adenosyltransferase, when ATP was the variable substrate (60 uM); type: protein assay; conditions: in the assay text read “120 uM” for “60 uM”; method in brief: as §1
[3] = Michaelis constant (KM) was evaluated; type: ADME
[4] = biological target: T1, S-adenosylmethionine synthetase (MAT 1 and MAT 2); test: Inhibition constant was evaluated with kidney (MAT-2) form of rat methionine adenosyltransferase, when methionine was the variable substrate (2 mM); type: protein assay; method in brief: as §1
[5] = biological target: T1, S-adenosylmethionine synthetase (MAT 1 and MAT 2); test: Inhibition constant was evaluated on novikoff hepatoma (MAT-T) form of rat methionine adenosyltransferase, when methionine was the variable substrate (2 mM); type: protein assay; method in brief: as §1

Sequence of S-adenosylmethionine synthase isoform type-2 (P18298 whole entry, canonical isoform): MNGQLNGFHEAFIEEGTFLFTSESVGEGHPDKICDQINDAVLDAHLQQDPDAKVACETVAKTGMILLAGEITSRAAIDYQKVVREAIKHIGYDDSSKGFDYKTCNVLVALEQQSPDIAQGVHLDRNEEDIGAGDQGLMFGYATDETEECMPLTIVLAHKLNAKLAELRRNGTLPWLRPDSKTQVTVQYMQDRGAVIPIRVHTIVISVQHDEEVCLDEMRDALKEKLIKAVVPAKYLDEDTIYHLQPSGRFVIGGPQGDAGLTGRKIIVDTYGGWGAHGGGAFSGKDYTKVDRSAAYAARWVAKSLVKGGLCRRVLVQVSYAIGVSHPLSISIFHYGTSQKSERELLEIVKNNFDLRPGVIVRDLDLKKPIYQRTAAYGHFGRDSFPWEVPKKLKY

SMILES | Ki [1] [µM] | Ki [2] [µM] | Km [3] | Ki [4] [µM] | Ki [5] [µM]
Nc1ncnc2c1ncn2[C@@H]1O[C@H](C(CP(=O)(O)OP(=O)(O)OP(=O)(O)O)[S+]([O-])CCC(N)C(=O)O)[C@@H](O)[C@H]1O (stereo not given in full) | 140 | 81 | – | – | –
Nc1ncnc2c1ncn2[C@@H]1O[C@H](COP(=O)(O)OP(=O)(O)OP(=O)(O)O)[C@@H](O)[C@H]1O | – | – | 140 µM | – | –
Nc1ncnc2c1ncn2C1OC(CCP(=O)(O)OP(=O)(O)OP(=O)(O)O)[C@@H](O)[C@H]1O (stereo not given in full) | – | – | 75 µM and 310 µM | – | –

The next lines start with the values.

Ki [1] [µM] | Ki [2] [µM] | Km [3] | Ki [4] [µM] | Ki [5] [µM] | SMILES
39 | 32 | – | 62 | – | Nc1ncnc2c1ncn2[C@@H]1O[C@H](C(CP(=O)(O)OP(=O)(O)OP(=O)(O)O)SCCC(N)C(=O)O)[C@@H](O)[C@H]1O (single isomer, unassigned; epimer 1)
180 | 148 | – | 200 | – | Nc1ncnc2c1ncn2[C@@H]1O[C@H](C(CP(=O)(O)OP(=O)(O)OP(=O)(O)O)SCCC(N)C(=O)O)[C@@H](O)[C@H]1O (single isomer, unassigned; epimer 2)
– | – | 5 µM and 15 µM | – | – | CSCC[C@H](N)C(=O)O [METHIONINE]
16 | 11 | – | 26 | 38 | Nc1ncnc2c1ncn2[C@@H]1O[C@H](C(CP(=O)(O)OP(=O)(O)NP(=O)(O)O)SCCC(N)C(=O)O)[C@@H](O)[C@H]1O (stereo not given in full)
